Data set [1] has as its target T1, Protein kinase C (PKC) (Homo sapiens) (UniProt O94806+P41743+P17252+P05129+Q05655+P05771+Q05513+Q02156+P24723+Q15139+Q04759). The experiment in a line: Activation of PKC in human U1 cells infected with latent HIV-1 assessed as reversal of HIV-1 latency by measuring increase in p24 antigen level at 1 to 10000 nM incubated for 48 hrs by chemiluminescent enzyme immunoassay. The note with it: filed as activator, dose 1-10000 nM. The data set is classed as cell-based. Put shortly:
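ACH-2 or U1 cells (5 × 10^5 cells/ml) incubated 48 h with graded drug concentrations. Supernatant p24 antigen measured by automated chemiluminescent immunoassay. EC50 calculated taking the maximum response with excess PMA as 100%. Means ± S.D. of three independent experiments.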

Data set [2] has as its target T1, Protein kinase C (PKC) (Homo sapiens). The experiment in a line: (§1) Activation of PKC in human ACH-2 cells infected with latent HIV-1 assessed as reversal of HIV-1 latency by measuring increase in p24 antigen level incubated for 48 hrs by chemiluminescent enzyme immunoassay. The data set is classed as cell-based. As to conditions: ACH-2 cell line, filed as activator.

A further data set has as its target Protein kinase C (PKC). The data set is described as §1. The data set is classed as cell-based. The note with it: ach-2 cell line.
The target in data set [3] is T1, Protein kinase C (PKC) (Homo sapiens). The experiment in a line: Synergistic activation of PKC in human J-Lat 10.6 cells infected with latent HIV-1 assessed as reversal of HIV-1 latency by measuring increase of GFP-positive cells at 400 nM in presence of 500 nM JQ1 incubated for 24 hrs by flow cytometry. The data set is classed as cell-based. As to conditions: filed as activator. Put shortly: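 J-Lat 10.6 cells at 5 × 10^5 cells/ml treated 24 h alone or with 500 nm JQ1. GFP-positive cells counted by flow cytometry. Fraction affected normalised to PMA response after subtracting the no-drug value. Synergy by Bliss independence (Δfaxy). Mean ± S.D. of three independent experiments.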

Data set [4] has the same target. The experiment in a line: Activation of PKC in human ACH-2 cells infected with latent HIV-1 assessed as reversal of HIV-1 latency by measuring increase in p24 antigen level at 5 to 50 nM incubated for 48 hrs in presence of 100 nM GSK525762A by chemiluminescent enzyme immunoassay. The data set is classed as cell-based. As to conditions: ACH-2 cell line, dose 5-50 nM. The method in brief: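 ACH-2 cells treated 48 h with 5–50 nM of the test agent, alone or combined with 100 nM GSK525762A (BRD4 inhibitor). Supernatant p24 measured by chemiluminescent immunoassay. Synergy or antagonism scored with the Bliss independence model (Δfaxy >0 synergy, <0 antagonism). Three independent experiments, mean ± S.D.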

Data set [5] has the same target. The experiment in a line: Synergistic activation of PKC in CD4+ T-cells purified from HIV-infected patient assessed as increase in transcription of HIV mRNA at 5 uM incubated for 24 hrs in presence of 1 uM JQ1 by qRT-PCR method. The note with it: CD4+ T cell, filed as activator. The data set is classed as cell-based. The method in brief:
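CD4+ T-cells purified from PBMC of patients on cART for at least 5 years with plasma viral load <20 copies/ml. Cells plated at 2.5 × 10^6 cells/ml and treated 24 h, alone or with 1 μm JQ1. Intracellular HIV RNA measured by qRT-PCR against a plasmid standard curve, normalised per ng input RNA, relative to untreated cells. Synergy assessed by Bliss independence model.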
On the technique in general: In qPCR the cycle at which signal appears reflects the starting amount.

Data set [6] relates to U1. The experiment in a line: Induction of apoptosis in human U1 cells at 1 uM incubated for 48 hrs by propidium iodide/annexin-V staining based flow cytometry. The data set is classed as functional.
For another data set, the system named is CD4+ T cell. The experiment in a line: Induction of apoptosis in CCL19-induced human CD4+ T-cells infected with latent HIV-1 assessed as caspase-3 activation at 1 uM incubated for 48 hrs by FACS. The data set is classed as functional, cell-based. Put shortly: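 Latency model: healthy-donor CD4+ T-cells given 100 nM CCL19 for 2 days, infected with HIV-1 NL4-3, kept 5 days in IL-2. Stimulated 2 days with 1 µM drug or 100 nM PMA plus 2 µM ionomycin. Cells fixed and permeabilized, co-stained with anti-p24 and anti-active caspase-3 mAbs; active caspase-3 read by flow cytometry separately in p24+ and p24− cells. Two donors.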
A general note: A flow cytometer gives signals particle by particle.

Data set [7] deals with T1, Protein kinase C (PKC) (Homo sapiens). The experiment in a line: Activation of PKC in human J-Lat 6.3 cells infected with latent HIV-1 assessed as reversal of HIV-1 latency by measuring increase of GFP-positive cells at 10 uM in presence of PKC theta/delta/epsilon/eta inhibitor PKCtheta/delta inhibitor incubated for 24 hrs by flow cytometry. The data set is classed as cell-based. Put shortly:
(§2)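 J-Lat 6.3 cells pretreated 3 h with a PKC inhibitor: Gö 6983 1 µM, Gö 6976 1 µM, GF 109203X 1 µM, PKCθ/δ inhibitor 10 µM, or Rottlerin 1 µM. Then exposed to 10 µM compound for 24 h; GFP-positive cells counted by flow cytometry. Mean ± S.D.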

The target is the same in data set [8]. The experiment in a line: Activation of PKC in human J-Lat 6.3 cells infected with latent HIV-1 assessed as reversal of HIV-1 latency by measuring increase of GFP-positive cells at 10 uM in presence of PKC delta inhibitor Rottlerin incubated for 24 hrs by flow cytometry. The data set is classed as cell-based. The method in brief: as §2
A short description of data set [9]: Toxicity in human CD4+ T-cells assessed as elevation of supernatant cytokine concentrations of IL-13 incubated for 24 hrs by bead-based immunoassay. As to conditions: cd4+ t cell. Put shortly:
(§3)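 Purified CD4+ T-cells from healthy donors treated 24 h with 1 μm drug, 1 μm JQ1, or the combination. IL-2, IL-5, IL-6, IL-13, TNFα and IFN-γ in supernatants measured by flow-cytometry bead-based Th1/Th2 immunoassay. Run in duplicate.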

The nature of data set [10]: Toxicity in human CD4+ T-cells assessed as elevation of supernatant cytokine concentrations of IL-5 incubated for 24 hrs by bead-based immunoassay. The note with it: cd4+ t cell. The method in brief: as §3
Data set [11] can be described thus: Toxicity in human CD4+ T-cells assessed as elevation of supernatant cytokine concentrations of IL-2 incubated for 24 hrs in presence of JQ1 by bead-based immunoassay. As to conditions: cd4+ t cell. The method in brief:
as §3

Data set [12] is described as follows: Toxicity in human CD4+ T-cells assessed as elevation of supernatant cytokine concentrations of IL-5 incubated for 24 hrs in presence of JQ1 by bead-based immunoassay. As to conditions: cd4+ t cell. Put shortly: as §3
Data set [13] is described as follows: Toxicity in human CD4+ T-cells assessed as elevation of supernatant cytokine concentrations of IL-6 incubated for 24 hrs in presence of JQ1 by bead-based immunoassay. As to conditions: cd4+ t cell. The method in brief: as §3
Data set [14] in a line: Toxicity in human CD4+ T-cells assessed as elevation of supernatant cytokine concentrations of IL-13 incubated for 24 hrs in presence of JQ1 by bead-based immunoassay. As to conditions: cd4+ t cell. The method in brief:
as §3

Data set [15] can be described thus: Toxicity in human CD4+ T-cells assessed as elevation of supernatant cytokine concentrations of IFNgamma incubated for 24 hrs in presence of JQ1 by bead-based immunoassay. As to conditions: cd4+ t cell. The method in brief: as §3
For data set [16], the system named is U1. The experiment in a line: Induction of apoptosis in human U1 cells at 1 uM incubated for 48 hrs by propidium iodide/annexin-V staining based flow cytometry (reference value: 3.16%). The data set is classed as functional.
The subject of data set [17] is U1. The experiment in a line: Induction of apoptosis in human U1 cells assessed as caspase-3 activation at 1 uM incubated for 24 hrs by flow cytometry. The data set is classed as functional. Put shortly: (§4)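 Cells fixed in 1% paraformaldehyde, permeabilized, stained 30 min on ice with anti-active caspase-3 mAb, and analysed by flow cytometry. Three independent experiments.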

Another data set concerns U-937. The experiment in a line: Induction of apoptosis in human U-937 cells assessed as caspase-3 activation at 1 uM incubated for 24 hrs by flow cytometry. The data set is classed as functional. Put shortly: as §4
The test system of the next data set is J-Lat 6.3. The experiment in a line: Induction of apoptosis in human J-Lat 6.3 cells assessed as caspase-3 activation at 1 uM incubated for 24 hrs by flow cytometry (reference value: 2.43%). The data set is classed as functional. Put shortly:
as §4

The source made the active and inactive calls. The rule behind the calls is not given here.

A word on the EC50: it is the concentration that produces a half-maximal response. For the compound `CCCCCCCCCCc1ccc2c(c1)N(C)[C@@H](C(C)C)C(=O)N[C@H](CO)C2`, the outcome (in [1]; in the data set on CD4+ T cell) was Active. For the same compound, the Activity result in data set [2] is “Dose-Dependent Effect”; in data set [3], 73.1%; in the data set with U1 [6] it was 28.4%; in data set [9] it was “Toxic”; in data set [10], “Toxic”; in data set [11], “Non-Toxic”. The Activity result was “Non-Toxic” in data set [12]; “Non-Toxic” in data set [13]; “Non-Toxic” in data set [14]; “Non-Toxic” in data set [15]; 28.4% in the data set with U1 [16]; 24.9% in the data set with U1 [17]. In addition, the results for the Activity with U-937 and with J-Lat 6.3 were 0.5% and 21.9%, respectively. Besides, the half-maximal effective concentration (EC50) on Protein kinase C (PKC) worked out at 25 nM. Besides, the outcome in data set [4], in data set [7] and in [8] was inactive. Moreover, the fold change (FC) in data set [5] worked out at 13.4.
